Bioassay records as filed in PubChem BioAssay.
This is a sample that favours compounds with a hit; in the whole collection about 7.6% have one here.
D1 mod – D1 CRE-luciferase signal change, two-sided – cell-based, HEK293 D1, dopamine EC30, D1 allosteric modulator project, primary screen. B-score at 10 µM. dopamine EC30 potentiation; actives deviate in either direction. AID 641, 2007. hit rate 5.9% among 58,000. D(1A) dopamine receptor (Homo sapiens), P21728;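 active = luminescence count or its row- and column-corrected plate score outside the 99.7% band of the plate's sample wells, on either side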
Target sequence (P21728 whole entry, looked up): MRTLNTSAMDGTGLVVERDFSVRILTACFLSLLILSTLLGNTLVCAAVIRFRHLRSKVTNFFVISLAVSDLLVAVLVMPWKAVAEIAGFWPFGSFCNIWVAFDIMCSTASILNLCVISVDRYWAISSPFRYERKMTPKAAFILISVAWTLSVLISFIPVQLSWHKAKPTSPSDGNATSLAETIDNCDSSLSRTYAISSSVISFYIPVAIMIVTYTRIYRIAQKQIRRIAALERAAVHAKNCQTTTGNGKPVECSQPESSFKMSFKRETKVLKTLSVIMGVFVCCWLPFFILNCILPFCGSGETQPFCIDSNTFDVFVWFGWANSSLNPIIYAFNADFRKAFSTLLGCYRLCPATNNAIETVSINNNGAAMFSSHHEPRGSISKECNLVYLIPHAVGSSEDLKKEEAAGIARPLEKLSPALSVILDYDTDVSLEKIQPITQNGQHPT
Jurkat viability – cytotoxicity toward Jurkat T cells, primary screen, cytotoxicity control, cell-based, Jurkat E6.1, 60K MLSMR library | inhibition, % at 4 µM | hit rate 1.2% among 56,000 | Jurkat E6.1 viability, ATP luminescence, 48 h;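 active = inhibition above the mean inhibition of all tested compounds plus 3 SD, cut at about 28% in these data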
M1 agonist – M1 muscarinic receptor agonists, primary screen, CHO-M1 cells, Fluo-4 calcium, agonist mode | hit rate 3% among 64,000 | Fluo-4 calcium fluorescence; stronger effect = higher value | Muscarinic acetylcholine receptor M1 | B-score at 10 µM;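 active = fluorescence rise, raw or as B-score row- and column-corrected plate score, outside the 99.7% band of its plate's samples, either direction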
HEK293 NFkB inh – inhibitors of PMA/ionomycin-induced NF-kB reporter, primary screen, antigen receptor NF-kB inhibitor project, cell-based, HEK-293 luciferase reporter, luminescence; HEK-293 NF-kB luciferase reporter; AID 465, 2006; inhibition, % at 3 µM; hit rate 0.21% among 62,000;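 active = inhibition above the mean of all tested compounds plus 3 SD, cut at about 40% in these data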;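 note: 0% = stimulated DMSO wells and 100% = 10 µM reference inhibitor 5653914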
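Timing: 1 h pretreatment, 16 h stimulation, 37 °C; system: HEK-293 cells with stable firefly luciferase reporter driven by four HIV NF-kB elements; doses: 3 µM once, 0.30% DMSO; measured by: luciferase luminescence; control set: DMSO and 10 µM reference inhibitor; repeats: single test; reagent: PMA plus ionomycin mix as NF-kB-activating stimulus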
M1 antagonist – antagonists of rat M1 muscarinic receptor | Muscarinic acetylcholine receptor M1 (Rattus norvegicus), P08482 | CHO-M1 cells, Fluo-4 calcium, ACh EC80 antagonist mode; stronger effect = lower value | B-score at 10 µM | hit rate 3.4% among 64,000 | AID 628, 2007;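 active = calcium fluorescence response, raw or row-and-column corrected B-score, differing from the plate sample mean either way at a set confidence level, mostly lower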
hDAT+cocaine – changed hDAT dopamine uptake under cocaine IC80, either direction, primary screen, cocaine antagonist project, cell-based, LLC-PK1 hDAT, [14C]-dopamine uptake, MLSMR. Sodium-dependent dopamine transporter (Homo sapiens), Q01959. LLC-PK1 hDAT cells, [14C]-dopamine uptake with cocaine IC80; actives deviate in either direction. B-score at 10 µM. hit rate 1.3% among 110,000;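 active = Z score or B-score, a plate-position-corrected score, falls beyond the plate's 99.7% confidence bounds, in either direction; inactive = both scores lie inside the 99.7% bounds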;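 note: scored against the spread of the other compound wells on the same plate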
Starred values were filed as active, the others as inactive; nt = no result given.

SMILES	D1 mod	Jurkat viability	M1 agonist	HEK293 NFkB inh	M1 antagonist	hDAT+cocaine
COc1cccc(-c2nc(N3CCC(C)CC3)c3ccccc3n2)c1O	nt	nt	-0.62	nt	2.2*	0.37
O=C(NC1CCC(NC(=O)C(F)(F)C(F)F)CC1)C(F)(F)C(F)F (stereo not drawn)	-3.2*	4	-1.2	15	0.1	0.48
Cc1ccc(C(=O)Nc2cc(=O)n(C)c(=O)n2C)o1	nt	nt	nt	nt	nt	-0.87
CN1C(=S)SC(/[N+]([O-])=C\c2ccco2)C1(C)C (stereo not drawn)	-5.8*	0	-0.0083	9	-0.24	0.4
COc1ccccc1NC(=O)N1CCN(c2cc(-c3ccccc3)nc3ncnn23)CC1	0.3	2	6.3*	15	-0.33	0.22
O=C(NCc1nc2ncc(Br)cc2[nH]1)c1ccccc1	-0.96	4	0.38	-13	-0.012	-7.3*
Cc1oc(-c2ccc(Cl)cc2)nc1CN1CCC(C(=O)NCc2ccco2)CC1	-3.2*	-9	0.65	7	-0.32	0.13
CCS(=O)(=O)N1CCN(S(=O)(=O)c2ccccc2)CC1	nt	nt	nt	nt	nt	-9.6*
N=c1n(CCN2CCCCC2)c2ccccc2n1CC(O)COc1ccccc1 (stereo not drawn)	-2.6	9	-0.028	24	-0.28	0.65
Cc1ccc(C2C3=C(CC(C)(C)CC3=O)Nc3n[nH]c(C)c32)cc1 (stereo not drawn)	1.5	-6	0.15	27	0.52	0.76
CCOC(=O)/C=C/S(=O)(=O)c1ccc(NC(C)=O)cc1	-2.2	52*	-0.79	13	1.9*	-0.1
O=C(NCC1CCCO1)C1c2ccccc2C(=O)N1C1CCCCCC1 (stereo not drawn)	-1.2	-2	9.2*	6	0.21	-0.081
COc1ccc(CCNc2oc(-c3ccccc3OC)nc2C#N)cc1	0.61	0	0.58	25	-2.1	1.4
Cc1oc(/N=C/c2ccc3c(c2)OCO3)c(C#N)c1C	-0.78	-4	-0.034	6	0.81	-0.65
Cc1cc(=O)oc(C)c1C(=O)NCC(C)C	nt	nt	-0.12	nt	-0.36	-0.15
Cc1ccc2cc(CN(Cc3ccco3)C(=O)c3cccs3)c(=O)[nH]c2c1	0.21	92*	-0.24	10	-0.34	0.26
Cc1noc(C)c1CSc1nnc(-c2ccncc2)n1-c1ccc(Cl)c(Cl)c1	nt	3	-0.8	2	0.89	-1
COCCN(CCOC)S(=O)(=O)c1ccc(OC)cc1	0.48	-5	-0.14	-5	-0.41	-1.2
N#CC1=C(Nc2ccccc2)SC=C(c2ccc(Br)cc2)N=C1N1CCOCC1	nt	nt	nt	nt	nt	-6.2*
O=C(O)C1CC=CCC1C(=O)Nc1ccc2c(c1)OCCO2 (stereo not drawn)	nt	nt	nt	nt	nt	0.27
CC(C)(C)OC(=O)CNC(=O)c1[nH]cnc1C(=O)N[C@@H](CCCCNC(=O)OC(C)(C)C)C(=O)OC(C)(C)C	nt	nt	nt	nt	nt	2.8*
Cc1ccccc1-n1nnnc1-c1ccccc1	0.049	0	0.31	15	0.51	-0.55
COc1ccc(CCNCc2csc3nc4ccccc4n23)cc1OC	-1.3	46*	0.039	19	0.42	1
COc1ccc(-c2nnc3ccc(SCC(=O)N4CCN(c5ccccc5)CC4)nn23)cc1	0.37	6	4.4*	15	-0.4	nt
CCn1cc(Br)c(C(=O)Nc2cccc(Cl)c2)n1	0.92	0	0.32	-2	-0.33	0.6
SMILES	D1 mod	Jurkat viability	M1 agonist	HEK293 NFkB inh	M1 antagonist	hDAT+cocaine
CCOCCn1c(CN2CCCCC2C)nc2c1c(=O)n(C)c(=O)n2C (stereo not drawn)	0.16	-2	-2.5	8	-3.2*	nt
CCOc1ccccc1N(CC(=O)NC1CCCCC1)C(=O)CNC(=O)c1ccco1	nt	nt	nt	nt	nt	0.33
O=C(c1cccnc1)N1CCCc2ccccc21	0.26	-5	-3*	8	0.028	-1
CCNc1ccccc1C(=O)O	nt	nt	nt	nt	nt	0.61
O=C(N1CCN(c2ccccn2)CC1)N1c2ccccc2Sc2ccccc21	-0.01	69*	0.28	28	-1.5	nt
COCCCNC(=O)CN1C(=O)c2ccccc2C1=O	0.25	-9	0.72	1	0.55	0.2
CN(C)c1ccc(C(=O)Nc2nc3c(s2)CCCC3)cc1	-6*	1	0.2	-52	0.086	-0.62
c1ccc(CNC2=NCCCCC2)cc1	-0.066	6	-0.067	18	-0.72	1.5
CCCCCn1c(SCCCC)nc2c1c(=O)[nH]c(=O)n2C	20*	-3	-0.43	2	0.41	-0.67
CC(=O)c1ccc(NC(=O)Nc2cccc(Cl)c2)cc1	nt	nt	nt	nt	nt	-3.9*
CC(C)N1CC(O)=C(c2nc3ccccc3c(=O)[nH]2)C1=N	nt	nt	nt	nt	nt	1.3*
Cc1ccc2oc(=O)c3cnn(CC(=O)N4CCN(c5ccccc5)CC4)c3c2c1	nt	nt	nt	nt	nt	0.24
Cc1c(C(=O)NCC2CCCO2)oc2ccc(S(=O)(=O)N3CCCCC3)cc12 (stereo not drawn)	0.0078	4	0.15	16	-0.42	nt
CSc1nnc(Cn2c(=O)sc3ccccc32)n1-c1ccccc1	0.29	2	0.029	6	1.1	-0.18
O=c1c2c3c(sc2nc2n1CCCC2)CCCCC3	nt	nt	nt	nt	nt	0.8
O=C(/C=C/c1ccc(Cl)cc1Cl)n1cccn1	nt	nt	nt	nt	nt	0.97
CCc1ccc2nc(NC3=NCN(CCOC)CN3)nc(C)c2c1	0.39	7	-0.25	15	0.035	nt
CCOC(=O)Oc1ccc2oc(=O)cc(C)c2c1	0.69	-2	nt	18	nt	0.059
COc1ccc(/C(O)=C2/C(=O)C(=O)N(c3ncccn3)C2c2ccc(OC)c(OC)c2)cc1 (stereo not drawn)	nt	nt	-0.99	nt	0.37	-0.45
Nc1c(C(=O)Nc2ccc3c(c2)OCCO3)nnn1CCc1ccccc1	-0.022	80*	1.5	16	-0.36	-0.35
CN(C)c1ccc(Nc2nc(-c3cccnc3)cs2)cc1	-2.8*	0	1.1	-30	-0.41	-0.27
Cc1ccc(C2C(C#N)=C(N)SC(N)=C2C#N)cc1	1.9	8	-0.59	13	0.69	nt
